Assay outcomes deposited in PubChem BioAssay by Sanford-Burnham Center for Chemical Genomics.
Shown are actives, neighbours in structure and some others; about 3.3% of the full set was active somewhere.
SENP1 inh – inhibitors of human SENP1 SUMO protease catalytic domain | Q9P0U3 | recombinant SENP1 catalytic domain, CyPet-SUMO1-YPet FRET cleavage | inhibition, % at 10 µM | 0.21% of 360,000 active | AID 624204;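 active = inhibition at least 30% at 10 µM, raw YFP signal under a set limit, fluorescence ratio 0.5 to 1.5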
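Test system: recombinant human SENP1 catalytic domain, His6-tagged / Medium: pH 8 Tris buffer with EDTA, NaCl, BME, BSA, NP40, catalase / Also added: SUMO1 FRET substrate flanked by Cypet and Ypet, 25 nM / Times: 50 min reaction at room temperature / Signal: FRET, CFP and YFP emission / Control set: no-enzyme low control and enzyme-plus-DMSO high control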
CendR NRP1 mod – modulators of CendR peptide binding to human neuropilin-1. AID 602438. inhibition, % at 25 µM. 0.85% of 360,000 active. FAM-RPARPAR peptide binding to NRP-1, fluorescence polarization;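 active = inhibition or corrected inhibition above about 18%, plus a signal ratio from 0.5 to 1.5, limit read from the data, passing the limit was not always enough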
SENP8 block-1 – SENP8 (human) protease inhibition; 0.64% of 360,000 active; inhibition, % at 20 µM; Q96LD8; recombinant SENP8, Nedd8 substrate fluorescence; in the data active = inhibition mostly above about 40%, no sharp cut-off; inactive = mostly below about 27%
SENP8 block-2 – blocks the human protease SENP8 | Q96LD8 | purified SENP8, Z-RLRGG-aminoluciferin cleavage, luminescence | inhibition, % at 10 µM | 1.2% of 330,000 active | AID 2540; in the data active = inhibition above about 50%
SENP6 inh – blocks the human protease SENP6; Recombinant SENP6 catalytic domain, aminoluciferin luminescence; inhibition, % at 10 µM; 1.8% of 330,000 active; AID 2599;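 active = inhibition above about 50% at the single tested dose, limit read from the data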
Target sequence (Q9GZR1 628-1112 limits assumed): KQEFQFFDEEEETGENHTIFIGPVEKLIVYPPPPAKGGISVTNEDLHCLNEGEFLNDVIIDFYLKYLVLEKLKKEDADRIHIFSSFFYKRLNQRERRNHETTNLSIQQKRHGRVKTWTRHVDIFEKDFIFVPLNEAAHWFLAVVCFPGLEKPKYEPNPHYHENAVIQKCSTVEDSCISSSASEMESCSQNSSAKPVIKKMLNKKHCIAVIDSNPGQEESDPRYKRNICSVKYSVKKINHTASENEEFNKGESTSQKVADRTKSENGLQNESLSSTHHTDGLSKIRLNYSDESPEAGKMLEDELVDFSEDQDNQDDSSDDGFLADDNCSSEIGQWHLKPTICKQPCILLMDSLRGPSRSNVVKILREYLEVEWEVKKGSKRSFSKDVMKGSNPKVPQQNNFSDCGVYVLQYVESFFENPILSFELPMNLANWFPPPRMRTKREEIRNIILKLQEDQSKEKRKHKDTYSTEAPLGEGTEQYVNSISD
SENP7 block – SENP7 protease inhibition; Q9BQF6; recombinant SENP7, Z-RLRGG-aminoluciferin luminescence, 40 min; inhibition, % at 5 µM; 1.5% of 330,000 active;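 active = inhibition above about 50% at the single test dose, limit read from the data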
Large screens that a line does not name were inactive.

COc1cccc(C(=O)NCCS(=O)(=O)N2CCCC(C)C2)c1 (stereo unspecified)	none (no result: SENP8 block-2, SENP6 inh, SENP7 block)
O=C(Nc1cc(Cl)ccc1Cl)N1CCN(C(=O)Nc2cc(Cl)ccc2Cl)CC1	none (no result: SENP8 block-2, SENP6 inh, SENP7 block)
CC(=O)C[C@H]1c2cc(C(F)(F)F)ccc2S(=O)(=O)N1C1CCCCC1	CendR NRP1 mod 27
CN(C)c1ccc(/C=C2\N=C(c3ccc(Cl)c([N+](=O)[O-])c3)NC2=O)cc1	SENP1 inh 65
CC(Nc1cccc2ccccc12)C(=O)N/N=C/c1ccc([N+](=O)[O-])cc1 (stereo unspecified)	SENP6 inh 81.3
NC(=O)c1ccccc1N/C=C/C(=O)c1ccc(F)cc1	SENP8 block-2 81, SENP6 inh 97, SENP7 block 91
CC(C)n1c(=O)c2ccccc2n1Cc1cn(Cc2cccs2)nn1	none (no result: SENP8 block-2, SENP6 inh, SENP7 block)
CC(=O)Nc1ccc(NC(=O)c2cc(=O)c3ccccc3o2)cc1	none
C(=Cc1cnc2ccccc2n1)c1ccc2c(c1)OCO2	none (no result: SENP8 block-2, SENP6 inh, SENP7 block)
COc1ccc(-n2c(C)cc(C(=O)Cn3nc(C(=O)O)c4ccccc4c3=O)c2C)cc1	CendR NRP1 mod 30
COc1ccc(COc2cc(-c3cccc(OC)c3)nc3ccc(NC(C)=O)cc23)cc1	CendR NRP1 mod 27
C=CCn1c(NC(=O)c2ccccc2)nc2ccccc21	CendR NRP1 mod 26.3
O=C(NCc1cccnc1)c1cc(C(=O)NCc2cccnc2)cc([N+](=O)[O-])c1	none (no result: SENP8 block-2, SENP6 inh, SENP7 block)
O=C(NNC(=O)c1ccccc1Cl)c1cccnc1	CendR NRP1 mod 23
O=C1C(Nc2ccccc2)=C(NS(=O)(=O)c2ccccc2)C(=O)c2ccccc21	none
O=C(O)c1ccccc1C(=O)c1ccc2oc(=O)[nH]c2c1	none (no result: SENP8 block-2, SENP6 inh, SENP7 block)
CCS(=O)(=O)c1nc(S(=O)(=O)c2ccc(Cl)cc2)c(N2CCOCC2)s1	CendR NRP1 mod 35
CC1(C(=O)NCc2ccccc2)CN(S(C)(=O)=O)CC(=O)N1CCCN1CCOCC1 (stereo unspecified)	none (no result: SENP8 block-2, SENP6 inh, SENP7 block)
c1ccc(C2=Nc3ccccc3SC2c2nc3ccccc3[nH]2)cc1 (stereo unspecified)	SENP6 inh 52, SENP7 block 54 (no result: SENP1 inh, CendR NRP1 mod, SENP8 block-1)
OCC[C@@H]1C[C@H](O)[C@@H](O)[C@]2(OCc3cc(Cl)ccc32)O1	none (no result: SENP8 block-2, SENP6 inh, SENP7 block)
CC(C)n1cc(C#N)c(N)n1	none (no result: SENP8 block-2, SENP6 inh, SENP7 block)
COc1ccc(-c2csc(C(NC(C)=O)c3cccc(F)c3)n2)cn1 (stereo unspecified)	CendR NRP1 mod 27 (no result: SENP8 block-2, SENP6 inh, SENP7 block)
Cc1cc(C(=O)Nc2ccc3c(c2)OCCO3)co1	none
O=C1c2ccccc2NC(c2cccnc2)N1c1ccccc1F (stereo unspecified)	none
O=C(NNC(=O)C1CCN(Cc2ccccc2)CC1)c1cccc(Cl)c1	CendR NRP1 mod 23
CC1C(c2ccccc2)OCCN1C(=S)NC(=O)c1ccccc1 (stereo unspecified)	none (no result: SENP8 block-2, SENP6 inh, SENP7 block)
O=C(c1ccccc1)n1c2ccccc2c(=O)n1-c1ccccc1CCl	none (no result: SENP8 block-2, SENP6 inh, SENP7 block)
O=[N+]([O-])c1cc(Cl)cc(/C=N/n2cnnc2)c1O	SENP8 block-1 47
CC(Sc1ncccn1)C(=O)NC1(C#N)CCCCC1 (stereo unspecified)	CendR NRP1 mod 26
Cc1ccc(S(=O)(=O)C[C@@H]2OC[C@H](CO)N2S(=O)(=O)c2ccc(C)cc2)cc1	none (no result: SENP8 block-2, SENP6 inh, SENP7 block)
O=C(NNC(=O)c1csc(N2CCOCC2)n1)c1ccc(=O)[nH]c1	CendR NRP1 mod 24.7
COC(=O)Cn1c2ccc(OC)cc2c2nc3ccccc3nc21	none
CC1=C(C)C(=O)C(N2CCOCC2)=CC1=O	SENP8 block-1 47 (no result: SENP8 block-2, SENP6 inh, SENP7 block)
N/C(Cc1cccc2ccccc12)=N\OC(=O)c1cccs1	none
CC1(C(=O)NCc2cccnc2)Cc2c(-c3cccc(C(F)(F)F)c3)ccnc2O1 (stereo unspecified)	none (no result: SENP8 block-2, SENP6 inh, SENP7 block)
CCC(=O)Nc1ccc(C(=O)COC(=O)CCN2C(=O)C3CC=CCC3C2=O)cc1 (stereo unspecified)	none
CC(=O)Nc1ccc(CNc2ncnc3ccc(-c4c(C)noc4C)cc23)cc1	CendR NRP1 mod 36
CC(=O)Nc1ccc(CNc2nc(NC(C)C)nc3ccsc23)cc1	CendR NRP1 mod 28 (no result: SENP8 block-2, SENP6 inh, SENP7 block)
NC(=O)c1c(NC(=O)C(=O)N2CCOCC2)sc2c1CCCC2	CendR NRP1 mod 31.6
CCN1C(=O)C(=O)c2cc(C)ccc21	CendR NRP1 mod 34
CCN(CCO)c1ncnc2onc(-c3ccc(F)cc3)c12	none
